This is an account of results in ChEMBL document CHEMBL3588851, “Antiviral Matrine-Type Alkaloids from the Rhizomes of Sophora tonkinensis” (J Nat Prod, 2015).

Data set [1] has as its system Coxsackievirus B3. As to the kind of experiment: Antiviral activity against coxsackievirus B3 infected in African green monkey Vero cells assessed as inhibition of virus-induced cytopathogenic effect at maximal nontoxic concentration dosed 1 hr after viral adsorption. The data set is classed as functional, organism-based. The procedure, abridged:
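Confluent Vero monolayers in 96-well plates infected with 100 TCID50 CVB3. After 1 h adsorption at 37 °C, cells washed with PBS. Then incubated at 37 °C in maintenance medium (MEM + 2% FBS) with or without compound, tested at its maximal nontoxic concentration.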
For orientation: Damage to the host cells serves as the signal in cytopathic effect assays.

Data set [2] concerns Influenza A virus. As to the kind of experiment: Antiviral activity against influenza A virus (A/Hanfang/359/95(H3N2)) infected in MDCK cells assessed as inhibition of virus-induced cytopathogenic effect at maximal nontoxic concentration dosed 1 hr after viral adsorption. In kind it is functional, organism-based.
The subject of data set [3] is Coxsackievirus B3. As to the kind of experiment: Antiviral activity against coxsackievirus B3 infected in African green monkey Vero cells assessed as inhibition of virus-induced cytopathogenic effect dosed 1 hr after viral adsorption. The data set is classed as functional, organism-based. As to conditions: Enterovirus B. The procedure, abridged: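 Confluent Vero monolayers were infected with 100 TCID50 CVB3 and adsorbed for 1 h at 37 °C. They were then washed with PBS and kept at 37 °C in MEM plus 2% FBS, with or without a range of compound concentrations. Ribavirin served as positive control.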

A short description of data set [4]: Selectivity index, ratio of TC50 for African green monkey Vero cells to IC50 for coxsackievirus B3 infected in African green monkey Vero cells. In kind it is toxicity, cell-based. As to conditions: read-out: Selectivity Index. In outline:
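SI = TC50/IC50. TC50 from 48 h CPE-monitored Vero toxicity, calculated by Reed and Muench. IC50 from Vero monolayers infected with 100 TCID50 CVB3, adsorbed 1 h at 37 °C, PBS-washed, then maintained in MEM + 2% FBS with compound at 37 °C.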

Data set [5] in a line: Selectivity index, ratio of TC50 for […] MDCK cells to IC50 for influenza A virus (A/Hanfang/359/95(H3N2)). The data set is classed as toxicity, cell-based. As to conditions: read-out: Selectivity Index. In outline: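 SI is TC50/IC50. TC50: MDCK cells were plated for 24 h, then exposed to graded compound concentrations for 48 h at 37 °C in 5% CO2, scored by CPE, and calculated by Reed–Muench. IC50 came from the H3N2-infected MDCK assay, with 1 h adsorption and then compound in MEM plus 2% FBS.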

Data set [6] is described as follows: Cytotoxic activity against MDCK cells assessed as cytopathogenic effect incubated for 48 hrs. In kind it is cell-based, Canis lupus familiaris. As to conditions: dog, read-out: TC50. In outline:
(§1)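 Cells plated in 96-well plates; after 24 h, monolayers exposed to various concentrations of compound for 48 h at 37 °C, 5% CO2. Toxicity monitored by cytopathogenic effect (CPE). Median toxic concentration (TC50) calculated by the Reed and Muench method.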

For data set [7], the system named is Influenza A virus. In words: Antiviral activity against influenza A virus (A/Hanfang/359/95(H3N2)) infected in MDCK cells assessed as inhibition of virus-induced cytopathogenic effect dosed 1 hr after viral adsorption. The data set is classed as functional, organism-based.
The nature of data set [8]: Cytotoxic activity against African green monkey Vero cells assessed as cytopathogenic effect incubated for 48 hrs. In kind it is cell-based. As to conditions: chlorocebus sabaeus, read-out: TC50. The procedure, abridged:
as §1

In data set [9] the test system is Coxsackievirus B3. In words: Antiviral activity against coxsackievirus B3 infected in African green monkey Vero cells assessed as inhibition of virus-induced cytopathogenic effect dosed 1 hr after viral adsorption relative to ribavirin. In kind it is functional.

A word on the IC50: it is the midpoint of a concentration-inhibition curve.

Activity calls are given as the source filed them. The rule behind the calls is not given here.

For the compound `O=C1CCC[C@@H]2[C@H]3CCCN4CCC[C@@H](CN12)[C@@H]34`, the inhibition entry in data set [1] and in data set [2] was “inactive” in each case.
Turning to `NC(=O)c1ncn([C@@H]2O[C@H](CO)[C@@H](O)[C@H]2O)n1` [RIBAVIRIN], the IC50 in data set [3] is 1200 µM. Besides, the selectivity ratio in data set [4] turned out to be 6.8; in data set [5], 813.
Take `O=C1C=CC[C@@H]2[C@H]3CCCN4CCC[C@@](O)(CN12)[C@@H]34`: in data set [6], the CC50 at 48 h was greater than 762 µM. The IC50 in [7] was 440 µM. Further, the selectivity ratio in data set [5] was greater than 1.7. For the same compound, the inhibition result in [1] is “inactive”.
`O=C1C=C[C@H](O)[C@@H]2[C@H]3CCCN4CCC[C@@H](CN12)[C@@H]34`: in data set [6], the CC50 at 48 h was 479 µM. The IC50 in [7] is 84.7 µM. Further, in [5], the selectivity ratio amounted to 5.7. For the same compound, the inhibition entry in [1] was “inactive”.
Take `O=C1CC=C[C@@H]2[C@H]3CCCN4CCC[C@@](O)(CN12)[C@@H]34`: the inhibition entry in data set [1] and in data set [2] was “inactive” throughout.
On to `O=C1[C@@H](O)CC[C@@H]2[C@H]3CCCN4CCC[C@@H](CN12)[C@@H]34`, for which the CC50 at 48 h in data set [8] was determined as 757 µM. Further, in data set [3], the IC50 was 184 µM. Besides, the selectivity ratio in data set [4] was found to be 4.1. For the same compound, in data set [2], the inhibition result was “inactive”.
For the compound `O=C1C=C[C@@H](O)[C@@H]2[C@H]3CCC[N+]4([O-])CCC[C@@H](CN12)[C@@H]34` (some centres not stated), in data set [8], the CC50 at 48 h is 115 µM. Also, in [3], the IC50 amounted to 26.6 µM. Further, the selectivity ratio in data set [4] is 4.3. The inhibition entry in [2] is “inactive”. For the same compound, the “Ratio IC50” value in [9] stood at 45.
In the case of `O=C1CCC[C@@H]2[C@H]3CCCN4CCC[C@@](O)(CN12)[C@@H]34`, the CC50 at 48 h in [8] was greater than 757 µM. In addition, in data set [3], the IC50 is 252 µM. In addition, the selectivity ratio in [4] was greater than 3. The inhibition entry in [2] is “inactive”.
Regarding `O=C1C=CC[C@@H]2[C@H]3C[C@H](O)CN4CCC[C@@H](CN12)[C@@H]34`, in [8], the CC50 at 48 h was greater than 762 µM. In [3], the IC50 was 197 µM. Besides, the selectivity ratio in data set [4] was greater than 3.9. For the same compound, the inhibition result in data set [2] was “inactive”.
As to `O=C1CCC[C@@H]2[C@H]3CCC[N+]4([O-])CCC[C@@H](CN12)[C@@H]34` (some centres not stated), the inhibition result in [1] and in [2] was “inactive” each time.
Consider `O=C1CCC[C@@H]2[C@H]3CCC[N+]4([O-])CCC[C@@](O)(CN12)[C@@H]34` (some centres not stated), for which the inhibition result in data set [1] and in data set [2] was “inactive” throughout.
For the compound `O=C1C=CC[C@@H]2[C@H]3CCC[N+]4([O-])CCC[C@@H](CN12)[C@@H]34` (some centres not stated) [OXYSOPHOCARPINE], the CC50 at 48 h in data set [6] was greater than 762 µM. The 50% inhibitory concentration (IC50) in data set [7] came out at 403 µM. The selectivity ratio in [5] was greater than 1.9. Moreover, the inhibition entry in [1] was “inactive”.
In the case of `O=C1C=CC[C@@H]2[C@H]3CCCN4CCC[C@@H](CN12)[C@@H]34`, the inhibition entry in data set [1] and in data set [2] was “inactive” in each case.
As for `O=C1[C@@H](O)CC[C@@H]2[C@H]3CCC[N+]4([O-])CCC[C@@H](CN12)[C@@H]34` (some centres not stated), the inhibition result in data set [1] and in data set [2] was “inactive” throughout.
Take `CCOC(=O)C1=C[C@@H](OC(CC)CC)[C@H](NC(C)=O)[C@@H](N)C1` [OSELTAMIVIR]: in data set [7], the IC50 came to 1.07 µM. Besides, the selectivity ratio in data set [5] turned out to be 2870.
On to `O=C1CCC[C@@H]2[C@H]3C[C@H](O)CN4CCC[C@@H](CN12)[C@@H]34`, for which the inhibition entry in [1] and in [2] was “inactive” each time.
On to `O=c1cccc2n1C[C@@H]1CCCN3CCC[C@H]2[C@H]13`, for which the CC50 at 48 h in data set [6] turned out to be 273 µM. Further, the IC50 in [7] came out at 63.1 µM. In [5], the selectivity ratio was found to be 4.3. Moreover, the inhibition entry in data set [1] is “inactive”.
Regarding `O=C1C=C[C@@H](O)[C@@H]2[C@H]3CCCN4CCC[C@@H](CN12)[C@@H]34`, the CC50 at 48 h in data set [6] is greater than 762 µM. The IC50 in data set [7] is 242 µM. In [5], the selectivity ratio was greater than 3.1. In addition, in [1], the inhibition result was “inactive”.
Regarding `O=C1C=CC[C@@H]2[C@H]3CCC[N+]4([O-])CCC[C@@](O)(CN12)[C@@H]34` (some centres not stated), the inhibition result in [1] was “inactive”.
